The values that follow come from ChEMBL document CHEMBL1150208, “Production of anti-tumor-promoting iridoid glucosides in Genipa americana and its cell cultures” (J Nat Prod, 1991).

Holding throughout (assay type): cell-based
Data set [1] relates to Raji. The experiment in a line: Inhibition of TPA-induced EBV-early antigen activation in human Raji cells assessed as EA activation at 1000 molar ratio after 48 hrs relative to TPA. As to conditions: human gammaherpesvirus 4. In short, it runs like this:
(§1)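 EBV early antigen activation was induced in Raji cells with TPA (32 pmol) and n-butyrate. Test substance was dosed as a molar ratio to TPA in 0.25% phosphate buffer (pH 7.2) for 48 h. Activation is expressed as % of the TPA-only positive control (=100), reported as mean ± SD.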

In data set [2] the test system is Raji. The experiment in a line: Inhibition of TPA-induced EBV-early antigen activation in human Raji cells assessed as EA activation at 500 molar ratio after 48 hrs relative to TPA. As to conditions: human gammaherpesvirus 4. In short, it runs like this:
as §1

Data set [3] deals with Raji. Kind of data set: Inhibition of TPA-induced EBV-early antigen activation in human Raji cells assessed as EA activation at 100 molar ratio after 48 hrs relative to TPA. As to conditions: human gammaherpesvirus 4. In short, it runs like this: as §1
Data set [4] deals with Raji. The experiment in a line: Inhibition of TPA-induced EBV-early antigen activation in human Raji cells assessed as EA activation at 10 molar ratio after 48 hrs relative to TPA. The following applies: human gammaherpesvirus 4. In short, it runs like this:
as §1

A short description of data set [5]: Cytotoxicity against human Raji cells assessed as cell viability at 1000 molar ratio after 48 hrs by trypan blue assay. As to conditions: read-out: Activity. Summed up:
(§2)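 Raji cells were treated together with TPA (32 pmol), n-butyrate and test substance in 0.25% phosphate buffer solution (pH 7.2). Dose is expressed as molar ratio to TPA. After 48 h, cells were stained with Trypan Blue and surviving cells were counted to give viability %.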

Data set [6] can be described thus: Cytotoxicity against human Raji cells assessed as cell viability at 100 molar ratio after 48 hrs by trypan blue assay. As to conditions: read-out: Activity. In short, it runs like this:
as §2

With `O=CC1=CO[C@@H](O[C@@H]2O[C@H](CO)[C@@H](O)[C@H](O)[C@H]2O)[C@@H]2C(CO)=CC[C@H]12` [TARENNOSIDE], the EA activation (% of TPA-only control) in the data set with Raji [1] was 30.5%. Besides, the EA activation (% of TPA control) with Raji [2] stood at 72.8%. Also, the EA activation relative to TPA control in the data set with Raji [3] is 88.1%. In the data set with Raji [4], the EBV-EA activation (% of TPA control) stood at 100%. In addition, the viability at 48 h, 1000 molar ratio in data set [5] came to 80%.
With `COC(=O)C1=CO[C@@H](O[C@@H]2O[C@H](CO)[C@@H](O)[C@H](O)[C@H]2O)[C@@H]2C(CO)=CC[C@H]12` [GENIPOSIDE], the EA activation (% of TPA-only control) with Raji [1] worked out at 62.4%. Also, the EA activation (% of TPA control) in the data set on Raji [2] worked out at 91%. The EA activation relative to TPA control with Raji [3] stood at 100%. Further, the EBV-EA activation (% of TPA control) in the data set on Raji [4] was found to be 100%. Moreover, the viability at 48 h, 1000 molar ratio in data set [5] worked out at 80%.
As for `COC(=O)C1=CO[C@@H](O[C@@H]2O[C@H](CO)[C@@H](O)[C@H](O)[C@H]2O)[C@H]2[C@@H]1C=C[C@@]2(O)CO` [GARDENOSIDE], the EA activation (% of TPA-only control) with Raji [1] turned out to be 92.6%. Besides, the EA activation (% of TPA control) in the data set on Raji [2] was 100%. For the same compound, in the data set on Raji [3], the EA activation relative to TPA control is 100%. The EBV-EA activation (% of TPA control) in the data set on Raji [4] is 100%. The viability at 48 h, 1000 molar ratio in data set [5] turned out to be 80%.
On to `O=C(O)C1=CO[C@@H](O[C@@H]2O[C@H](CO)[C@@H](O)[C@H](O)[C@H]2O)[C@@H]2C(CO)=CC[C@H]12` [GENIPOSIDIC ACID], for which the EA activation (% of TPA-only control) in the data set with Raji [1] worked out at 34.8%. Besides, the EA activation (% of TPA control) in the data set with Raji [2] amounted to 80.5%. For the same compound, the EA activation relative to TPA control in the data set with Raji [3] came out at 91.8%. The EBV-EA activation (% of TPA control) in the data set with Raji [4] was determined as 100%. For the same compound, the viability at 48 h, 1000 molar ratio in data set [5] was found to be 80%.
With `CC1=C(/C=C/C(C)=C/C=C/C(C)=C/C(=O)O)C(C)(C)CCC1` [TRETINOIN], the EA activation (% of TPA-only control) with Raji [1] was determined as 30%. In the data set on Raji [3], the EA activation relative to TPA control is 67%. Further, the viability at 48 h, 1000 molar ratio in data set [5] came out at 10%. Also, the viability at 48 h, 100 molar ratio in data set [6] turned out to be 40%.
As to `COC(=O)C1=CO[C@@H](O)[C@@H]2C(CO)=CC[C@H]12` [GENIPIN], the EA activation (% of TPA-only control) in the data set with Raji [1] turned out to be 11.5%. For the same compound, the EA activation (% of TPA control) in the data set with Raji [2] was 44.2%. The EA activation relative to TPA control in the data set with Raji [3] worked out at 64.2%. In the data set on Raji [4], the EBV-EA activation (% of TPA control) came out at 100%. Moreover, the viability at 48 h, 1000 molar ratio in data set [5] came to 80%.
